CHO parental Ca = ATP-evoked calcium signal inhibitors, parental CHO, primary screen, counter-screen for OX1R antagonist project, cell-based, fluorescence, Fluo-8 calcium dye. parental CHO-K1, ATP-induced calcium, Fluo-8 fluorescence. inhibition, % at 5.6 µM. 330,000 tested, 0.63% active;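 active = inhibition above that plate's mean sample inhibition plus 3 SD, cut at about 26% in these data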;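 also: 0% = ATP-challenged DMSO wells and 100% = DMSO wells without ATP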
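Test system: untransfected parental CHO cell line; also added: ATP stimulus; dosing: 5.6 µM, single dose; signal: calcium-sensitive Fluo-8 fluorescence; measure: percent inhibition of ATP-evoked calcium rise, normalized to controls; benchmarks: low control ATP plus DMSO, high control DMSO only; replication: one well per compound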
TAAR1 agonist = human TAAR1 agonists, primary screen, Fluo-8 calcium fluorescence, CHO RD-HGA16 cells. Trace amine-associated receptor 1 (Homo sapiens), Q96RJ0. vehicle wells 0%, saturating PEA agonist 100%. activation, % at 3 µM. 360,000 tested, 0.99% active;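 active = activation above the mean activation of all test compounds in the run plus 3 SD, cut at about 38% in these data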
Target sequence (Q96RJ0 whole entry, looked up): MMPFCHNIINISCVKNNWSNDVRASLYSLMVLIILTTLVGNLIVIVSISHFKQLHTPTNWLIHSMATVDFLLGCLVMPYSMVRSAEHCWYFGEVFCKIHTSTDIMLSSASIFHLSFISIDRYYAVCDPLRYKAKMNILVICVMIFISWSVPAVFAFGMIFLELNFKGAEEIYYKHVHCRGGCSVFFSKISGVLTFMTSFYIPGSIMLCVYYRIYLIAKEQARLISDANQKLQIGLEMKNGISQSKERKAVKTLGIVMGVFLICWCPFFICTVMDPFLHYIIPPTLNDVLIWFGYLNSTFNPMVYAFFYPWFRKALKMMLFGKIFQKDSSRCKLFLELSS
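Benchmarks: low control DMSO, high control PEA (EC100); System: CHO RD-HGA16 cells carrying human TAAR1 plus Gα16; Detection: Fluo-8 fluorescence, 5 s baseline then 140 s kinetic read; Schedule: 17-24 h plating, Fluo-8 75 min 37 °C, 30 min RT; Read-out basis: % activation from peak over basal fluorescence ratio, DMSO-to-PEA scaled.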
TAAR1 antag = human TAAR1 antagonists, primary screen, Fluo-8 calcium fluorescence, CHO RD-HGA16 cells; antagonist; 360,000 tested, 1.5% active; Trace amine-associated receptor 1 (Homo sapiens), Q96RJ0; inhibition, % at 3 µM;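 active = inhibition above a per-plate cutoff, the mean inhibition of test compounds on that plate plus 3 SD, cut at about 49% in these data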;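 also: 0% = DMSO plus EC80 beta-PEA response and 100% = DMSO alone without agonist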
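Test system – hTAAR1-expressing CHO RD-HGA16 cells, Gα16-coupled · Reagent – β-PEA at EC80 concentration, post-compound challenge · Compound dosing – 3 µM, single point · Timing – 140 s kinetic read after compound, 140 s after agonist · Detection – Fluo-8 intracellular calcium dye fluorescence, real-time kinetic reads · Control set – DMSO and EC80 PEA controls · Repeats – n of 1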
OX1R antag-1 = antagonists of human orexin 1 receptor (OX1R) | Orexin/Hypocretin receptor type 1 (Homo sapiens), O43613 | OX1R-expressing cells, FRET antagonist read-out | inhibition, % at 6.6 µM | 330,000 tested, 1.8% active | AID 485270, 2010; in the data active = inhibition mostly above about 38%, no sharp cut-off; inactive = mostly below about 40%;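 also: 0% = agonist challenge alone and 100% = reference antagonist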
OX1R antag-2 = OX1R (HCRTR1) antagonists, primary screen, fluorescence, CHO/OX1R cells, Fluo-8 calcium, orexin A; Orexin/Hypocretin receptor type 1 (Homo sapiens), O43613; inhibition, % at 5 µM; Fluo-8 calcium fluorescence; AID 434989, 2010; 330,000 tested, 0.43% active;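 active = inhibition above its plate's threshold, mean inhibition of all tested compounds on the plate plus 3 SD, cut at about 37% in these data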;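 also: 0% = orexin A challenge wells and 100% = SB-334867-A antagonist wells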
GPR7 antagonist = GPR7 receptor antagonists, primary screen, cell-based, fluorescence, single concentration; GPR7-expressing cells, fluorescence antagonist assay; inhibition, % at 4.4 µM; 290,000 tested, 1.1% active; AID 1861, 2009; in the data active = inhibition above about 16%, passing the limit was not always enough;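 also: cells stimulated with the agonist NPW; 0% = agonist with vehicle and 100% = vehicle without agonist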
Target sequence (P48145 whole entry, looked up): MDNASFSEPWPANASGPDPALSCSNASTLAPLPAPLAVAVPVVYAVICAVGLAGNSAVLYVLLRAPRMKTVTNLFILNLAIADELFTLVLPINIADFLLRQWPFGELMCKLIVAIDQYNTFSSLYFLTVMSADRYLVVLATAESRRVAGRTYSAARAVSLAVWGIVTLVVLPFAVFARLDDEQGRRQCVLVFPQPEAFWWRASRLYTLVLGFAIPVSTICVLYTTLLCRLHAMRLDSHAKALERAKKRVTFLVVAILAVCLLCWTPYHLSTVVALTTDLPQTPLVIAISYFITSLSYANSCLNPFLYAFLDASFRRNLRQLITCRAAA
GPR7 antag cf = GPR7 receptor antagonists, confirmation, cell-based, fluorescence, single concentration; inhibition, % at 4.4 µM; GPR7-expressing cells, calcium fluorescence antagonist mode; shares compounds with GPR7 antagonist; 2,400 tested, 52% active; AID 1952, 2009; in the data active = inhibition above about 24%;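 also: stimulated with the GPR7 agonist NPW; 0% = agonist plus vehicle and 100% = vehicle alone without agonist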
MCHR1 antagonist = MCHR1 antagonists in cells, counter-screen for GPR7 antagonist project, cell-based, fluorescence, human | 2,400 tested, 62% active | shares compounds with GPR7 antagonist | AID 2148, 2009 | MCHR1-expressing cells, fluorescence antagonist assay | inhibition, % at 4.4 µM; in the data active = inhibition above about 22%;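 also: 0% = vehicle with agonist and 100% = vehicle without agonist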
OX1R Ca confirm = OX1R (HCRTR1) antagonists, confirmation, fluorescence, CHO/OX1R cells, Fluo-8 calcium, orexin A | shares compounds with OX1R antag-2 | 1,100 tested, 38% active | inhibition, % at 5 µM | orexin A calcium Fluo-8 fluorescence | AID 492963, 2010; in the data active = inhibition above about 29%;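 also: 0% = agonist challenge alone and 100% = reference antagonist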
CHO Ca triplic = ATP-evoked calcium inhibition in parental CHO, counter-screen for OX1R antagonist project, cell-based, fluorescence, CHO-K1, triplicate; 1,100 tested, 9.3% active; ATP-induced calcium, Fluo-8 fluorescence; inhibition, % at 5.6 µM; shares compounds with OX1R antag-2; AID 492965, 2010;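 active = inhibition above a per-plate limit, the mean inhibition of that plate's test compounds plus 3 SD, cut at about 25% in these data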;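 also: 0% = ATP challenge with DMSO and 100% = DMSO without ATP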
The depositor's hits bear a star. Shown are actives, neighbours in structure and some others; about 4.6% of the full set was active somewhere.

How did CCOC(=O)c1csc(Nc2nc3ccc(F)cc3s2)n1 do in these assays?
CHO parental Ca: 27; TAAR1 agonist: 21; TAAR1 antag: 41; OX1R antag-1: 15; OX1R antag-2: 39; GPR7 antagonist: -15; OX1R Ca confirm: 27; CHO Ca triplic: 26*

What do the screens show for `O=C(Nc1ccccc1)Nc1cccc(C(F)(F)F)c1`?
CHO parental Ca: 10; TAAR1 agonist: 19; TAAR1 antag: 17; OX1R antag-1: 64; OX1R antag-2: 33; GPR7 antagonist: 27*; GPR7 antag cf: 41*; MCHR1 antagonist: 61*; OX1R Ca confirm: 0; CHO Ca triplic: 21

What do the screens show for `CCC(=O)N1CCCC1(C)C(=O)Nc1cc(OC)ccc1OC` (centres undefined)?
TAAR1 agonist: 5; TAAR1 antag: -16

How did Cc1ccc(C(CC(=O)N2CCNCC2)c2ccccc2)c(O)c1C (centres undefined) do in these assays?
CHO parental Ca: -4; TAAR1 agonist: 4; TAAR1 antag: -2; OX1R antag-1: 2; OX1R antag-2: 34; GPR7 antagonist: 33*; GPR7 antag cf: 22; MCHR1 antagonist: 21; OX1R Ca confirm: 41*; CHO Ca triplic: 31*

What do the screens show for `C=CCNC(=S)N(C)[C@H]1C[C@H]2c3cc(-c4ccccc4C)ccc3CCN2C[C@H]1[C@H](C)O`?
TAAR1 agonist: 2; TAAR1 antag: -27

How did Cc1cccc(NC(=S)NCC(C)CSc2ccc(Cl)cc2)c1 (centres undefined) do in these assays?
CHO parental Ca: 24; TAAR1 agonist: 9; TAAR1 antag: 15; OX1R antag-1: 21; OX1R antag-2: 34; GPR7 antagonist: -10; OX1R Ca confirm: -5; CHO Ca triplic: -5

What do the screens show for `CO/N=C/Cc1c([N+](=O)[O-])c(C)nn1C`?
CHO parental Ca: -3; TAAR1 agonist: 1; TAAR1 antag: -6; OX1R antag-1: 9; OX1R antag-2: -18; GPR7 antagonist: 28*; GPR7 antag cf: -7; MCHR1 antagonist: -11

What do the screens show for `Cc1cccc(OCC(=O)Nc2ccccc2N2CCCCC2)c1`?
CHO parental Ca: -48; TAAR1 agonist: 12; TAAR1 antag: 17; OX1R antag-1: 14; OX1R antag-2: -56; GPR7 antagonist: -7

How did COc1ccc2c(n1)Sc1nc3ccccc3nc1N2 do in these assays?
CHO parental Ca: 24; TAAR1 agonist: 22; TAAR1 antag: 17; OX1R antag-1: 30; OX1R antag-2: 35; GPR7 antagonist: 17; OX1R Ca confirm: 47*; CHO Ca triplic: 37*

How did Cc1cccc(NC(=O)c2ccc(Cl)c(S(=O)(=O)N3CCCC3)c2)n1 do in these assays?
CHO parental Ca: -16; TAAR1 agonist: 3; TAAR1 antag: -5; OX1R antag-1: 28; OX1R antag-2: -26; GPR7 antagonist: -13

What do the screens show for `C[C@@H]1CN([C@@H](C)CO)C(=O)CCCn2nncc2CO[C@@H]1CN(C)C(=O)Nc1cccc(Oc2ccccn2)c1`?
TAAR1 agonist: 3; TAAR1 antag: -21

Results for CCS(=O)(=O)c1ncc(Cl)c(C(=O)Nc2ccc(C)cc2)n1 ?
CHO parental Ca: 26; TAAR1 agonist: 3; TAAR1 antag: 10; OX1R antag-1: 51; OX1R antag-2: 28; GPR7 antagonist: 53*; GPR7 antag cf: 52*; MCHR1 antagonist: 84*; OX1R Ca confirm: 32*; CHO Ca triplic: 20

What do the screens show for `COc1ccc(NC(=O)COc2ccccc2Cc2ccccc2)cc1S(N)(=O)=O`?
CHO parental Ca: 13; TAAR1 agonist: 5; TAAR1 antag: -5; OX1R antag-1: 26; OX1R antag-2: 27; GPR7 antagonist: 42*; GPR7 antag cf: 45*; MCHR1 antagonist: 57*; OX1R Ca confirm: 19; CHO Ca triplic: 15

Results for COc1cccc(-c2nc(-c3ccccn3)no2)c1OC ?
CHO parental Ca: -9; TAAR1 agonist: 3; TAAR1 antag: 1; OX1R antag-1: 32; OX1R antag-2: -20; GPR7 antagonist: 1

What do the screens show for `CCOC(=O)CSc1nc2sc(C)c(C)c2c(=O)[nH]1`?
CHO parental Ca: -24; TAAR1 agonist: 2; TAAR1 antag: 1; OX1R antag-1: 23; OX1R antag-2: -11; GPR7 antagonist: -13

Results for CCCCCN(C(=O)Cc1c(C)n(CCCCC)c2ccccc12)c1ccc(Oc2cccnc2)c(C)c1 ?
TAAR1 agonist: 0; TAAR1 antag: 0

Results for O=C1C2C3C=CC(C4CC34)C2C(=O)N1c1ccc2c(c1)OCO2 (centres undefined) ?
CHO parental Ca: 4; TAAR1 agonist: 4; TAAR1 antag: -8; OX1R antag-1: 15; OX1R antag-2: 5; GPR7 antagonist: -22

How did O=C(O)c1cccc(N2C(=O)c3cc4cccc(Br)c4cc3C2=O)c1 do in these assays?
CHO parental Ca: -7; TAAR1 agonist: 2; TAAR1 antag: 2; OX1R antag-1: 3; OX1R antag-2: -5; GPR7 antagonist: 38*; GPR7 antag cf: 0; MCHR1 antagonist: 11

How did CNC(=S)/N=C/NOCc1ccc(Cl)cc1Cl do in these assays?
CHO parental Ca: 12; TAAR1 agonist: 9; TAAR1 antag: 22; OX1R antag-1: 29; OX1R antag-2: 41*; GPR7 antagonist: 19; OX1R Ca confirm: 20; CHO Ca triplic: 19
